Laboratory results reported in ChEMBL document CHEMBL1144293, “4-(2-Pyridyl)piperazine-1-benzimidazoles as potent TRPV1 antagonists” (Bioorg Med Chem Lett, 2005).

Key:
[1] = target: T1, Transient receptor potential cation channel subfamily V member 1 (Homo sapiens, UniProt Q8NER1); test: Antagonist activity in pH 5.5-induced FLIPR assays in HEK293 cells expressing human TRPV1; format: functional, cell-based
Procedure, shortened: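 Human TRPV1-expressing HEK293 line stimulated by low pH (pH 5.5) as agonist; antagonism measured as inhibition of calcium influx by FLIPR. IC50 reported as mean ± SEM from at least three determinations.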

[2] = target: T1, Transient receptor potential cation channel subfamily V member 1; test: Antagonist activity in capsaicin-induced FLIPR assays in HEK293 cells expressing human TRPV1; format: functional, cell-based
Procedure, shortened: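 HEK293 cells stably expressing human TRPV1; channel activated with 100 nM capsaicin and block of the calcium influx read on a fluorometric imaging plate reader (FLIPR). IC50 given as mean ± SEM of at least three determinations.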

[3] = Cmax value in rat at single dose of 30 mg/kg oral dose; format: ADME, organism-based; set-up: dose 30 mg/kg, route oral; details: in vivo
Procedure, shortened: (§1)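 Rat pharmacokinetics: systemic exposure estimated after a single 3 mg/kg intravenous dose and, separately, a single 30 mg/kg oral dose. Parameters derived include Vd, CL, terminal t1/2, Tmax, Cmax and oral bioavailability (F%).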

[4] = Terminal half life value in rat at single dose of 3 mg/kg intravenously; format: ADME, organism-based; set-up: dose 3 mg/kg, route intravenous; details: in vivo, iv; procedure, shortened: as §1
[5] = Time taken for cmax value in rat at single dose of 30 mg/kg oral dose; format: ADME, organism-based; set-up: dose 30 mg/kg, route oral; details: in vivo; procedure, shortened: as §1
[6] = Bioavailability in rat (single dose 30 mg/kg p.o.); format: ADME, organism-based; details: in vivo, po; procedure, shortened: as §1
[7] = Clearance value in rat at single dose of 3 mg/kg intravenously; format: ADME, organism-based; set-up: dose 3 mg/kg, route intravenous; details: in vivo, iv; procedure, shortened: as §1
[8] = Volume distribution in rat at single dose of 3 mg/kg intravenously; format: ADME, organism-based; set-up: dose 3 mg/kg, route intravenous; details: in vivo, iv; procedure, shortened: as §1
[9] = Bioavailability in rat at single dose of 30 mg/kg orally; details: in vivo, oral
[10] = Clearance value in rat at single dose of 3 mg/kg iv dose; details: in vivo
[11] = Terminal half life value in rat at single dose of 3 mg/kg iv dose; details: in vivo

T1 sequence (Q8NER1 whole entry): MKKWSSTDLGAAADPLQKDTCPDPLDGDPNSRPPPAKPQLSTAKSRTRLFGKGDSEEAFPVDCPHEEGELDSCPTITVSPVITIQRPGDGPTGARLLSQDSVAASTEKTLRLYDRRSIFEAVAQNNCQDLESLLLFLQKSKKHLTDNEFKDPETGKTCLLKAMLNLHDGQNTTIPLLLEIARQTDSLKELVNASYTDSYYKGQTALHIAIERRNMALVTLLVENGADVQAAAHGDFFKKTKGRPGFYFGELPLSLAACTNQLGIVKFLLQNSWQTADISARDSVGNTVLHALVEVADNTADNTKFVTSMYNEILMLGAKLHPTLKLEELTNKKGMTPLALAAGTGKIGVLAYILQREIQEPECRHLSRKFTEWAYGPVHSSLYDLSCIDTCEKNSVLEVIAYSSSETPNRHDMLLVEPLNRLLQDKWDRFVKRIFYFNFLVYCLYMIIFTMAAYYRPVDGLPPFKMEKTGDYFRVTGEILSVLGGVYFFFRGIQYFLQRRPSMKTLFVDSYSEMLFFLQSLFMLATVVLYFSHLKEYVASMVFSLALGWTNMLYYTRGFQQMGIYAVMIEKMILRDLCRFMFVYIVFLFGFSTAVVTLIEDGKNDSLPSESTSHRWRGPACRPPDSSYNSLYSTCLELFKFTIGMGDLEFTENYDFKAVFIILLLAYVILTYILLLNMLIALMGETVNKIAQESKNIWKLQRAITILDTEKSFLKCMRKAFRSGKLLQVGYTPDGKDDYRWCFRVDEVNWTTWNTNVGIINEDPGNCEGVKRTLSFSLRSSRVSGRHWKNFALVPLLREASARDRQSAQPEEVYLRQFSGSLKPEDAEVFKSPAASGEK

Structure (SMILES)	IC50 [1] [nM]	IC50 [2] [nM]	also measured
CC(C)(C)c1ccc2oc(N3CCN(c4ncccc4Cl)CC3)nc2c1	> 10000	2140	–
C[C@@H]1CN(c2nsnc2Cl)CCN1c1nc2ccc(C(C)(C)C)cc2[nH]1	> 10000	776	–
Cc1cc2nc(N3CCN(c4ncccc4Cl)CC3)n(C)c2cc1C	> 25000	5450	–
C[C@@H]1CN(c2ncccc2Cl)CCN1c1nc2ccc(Cl)cc2[nH]1	–	325	–
Cc1cc2nc(N3CCN(c4ncccc4Cl)C[C@@H]3C)[nH]c2cc1C	> 25000	5770	–
COc1ccc2nc(N3CCN(c4ncccc4Cl)C[C@H]3C)[nH]c2c1	–	665	–
CC(C)(C)c1ccc(NC(=O)N2CCN(c3ncccc3Cl)CC2)cc1	–	–	bioavailability [6]: 15%

More lines, main results first:

IC50 [1] [nM]	IC50 [2] [nM]	Structure (SMILES)	also measured
1410	–	C[C@@H]1CN(c2ncccc2Cl)CCN1c1nc2cc(C(C)(C)C)ccc2o1	–
10000	113	Cc1cc2nc(N3CCN(c4ncccc4Cl)C[C@H]3C)[nH]c2cc1C	–
104	90.4	C[C@@H]1CN(c2ncccc2Cl)CCN1c1nc2ccc(C(C)(C)C)cc2[nH]1	Cmax [3]: 300 ng/mL; half-life [4]: 35.4 min; Tmax [5]: 180 min; bioavailability [6]: 19.7%; clearance [7]: 134 mL/min/kg; Vd [8]: 6.87 L/kg; bioavailability [9]: 19.7%; clearance [10]: 133 mL/min/kg; half-life [11]: 36 min
1780	32.4	C[C@@H]1CN(c2ncccc2C(F)(F)F)CCN1c1nc2ccc(C(C)(C)C)cc2[nH]1	–
1690	136	CC(C)(C)c1ccc2nc(N3CCN(c4ncccc4Cl)CC3)[nH]c2c1	–
597	–	Cc1cccnc1N1CCN(c2nc3ccc(C(C)(C)C)cc3[nH]2)[C@H](C)C1	–
3610	948	C[C@H]1CN(c2ncccc2Cl)CCN1c1nc2ccc(C(C)(C)C)cc2[nH]1	–
